Our source for the MIC values is ChEMBL document CHEMBL1212735, “Metronidazole resistance in Prevotella spp. and description of a new nim gene in Prevotella baroniae” (2010).

Holding throughout (format): functional
Assay [1] relates to Prevotella baroniae. Kind of assay: Antimicrobial activity against Prevotella baroniae LBN 432 expressing nimI gene assessed as inhibition of growth after three consecutive subcultures on compound free medium by agar dilution method. The note with it: Segatella baroniae. The essentials: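 Stability of induced resistance: metronidazole-selected isolates were subcultured three consecutive times on drug-free brucella blood agar (5% sheep blood, hemin, vitamin K1) under anaerobic conditions, then MIC was redetermined by CLSI agar dilution. Resistance was called stable if the MIC held within ±1 dilution. Duplicate experiments.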

Assay [2] deals with Prevotella bivia. Kind of assay: Antimicrobial activity against slow growing colonies of Prevotella bivia LBP 38 deficient in nim gene assessed as inhibition of growth at 48 hrs by agar dilution method. The note with it: LBP 38, 48 h. The essentials:
(§1)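 Metronidazole MIC by agar dilution per CLSI M11-A7 on brucella agar with 5% sheep blood, hemin and vitamin K1. Plates incubated anaerobically at 35°C and read at 48 h, with a second reading after a further 72 h. B. fragilis ATCC 25285T and B. thetaiotaomicron ATCC 29741 served as controls. Done in duplicate; EUCAST breakpoints applied (S ≤4, R ≥8 μg/ml).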

The test system of assay [3] is Prevotella nanceiensis. The assay can be described thus: Antimicrobial activity against Prevotella nanceiensis LBN 410 deficient in nimI gene assessed as inhibition of growth after several passages on plates containing increasing concentration of compound by agar dilution method. The note with it: Hoylesella nanceiensis. The essentials:
(§2)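 Induction of metronidazole resistance: bacterial suspensions inoculated onto brucella blood agar (5% sheep blood, hemin, vitamin K1) containing metronidazole at increasing concentrations, grown anaerobically at 37°C. Colonies growing at the highest concentration were retested for MIC by CLSI agar dilution on the same agar. Duplicate experiments.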

Assay [4] relates to Prevotella bivia. Kind of assay: Antimicrobial activity against Prevotella bivia LBN 333 deficient in nim gene assessed as inhibition of growth at 48 hrs by agar dilution method. The settings on record: LBN 333, 48 h. Put shortly: (§3)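 Metronidazole MIC by agar dilution (CLSI M11-A7) on brucella agar with 5% sheep blood, hemin and vitamin K1. Plates were read after 48 h at 35°C under anaerobic conditions. Susceptible was MIC ≤ 4 μg/ml and resistant MIC ≥ 8 μg/ml (EUCAST). B. fragilis ATCC 25285T and B. thetaiotaomicron ATCC 29741 were run as controls. Duplicate assays.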

The test system of assay [5] is Prevotella bivia. The assay can be described thus: Antimicrobial activity against Prevotella bivia LBP 38 deficient in nim gene assessed as inhibition of growth at 48 hrs by agar dilution method. The note with it: LBP 38, 48 h. Put shortly:
as §3

For assay [6], the system named is Prevotella bivia. Kind of assay: Antimicrobial activity against Prevotella bivia LBN 445 deficient in nim gene assessed as inhibition of growth at 48 hrs by agar dilution method. The note with it: LBN 445, 48 h. The essentials:
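Agar dilution MIC on brucella agar with 5% sheep blood, hemin and vitamin K1, following CLSI M11-A7. Plates read after 48 h at 35°C under anaerobic conditions, with B. fragilis ATCC 25285T and B. thetaiotaomicron ATCC 29741 as controls. Assays in duplicate. Isolates kept at −80°C in brucella broth with 15% glycerol. Interpretation used EUCAST breakpoints (S ≤4, R ≥8 μg/ml).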

In assay [7] the test system is Prevotella nanceiensis. Kind of assay: Antimicrobial activity against Prevotella nanceiensis LBN 293b deficient in nim gene assessed as inhibition of growth at 48 hrs by agar dilution method. The note with it: Hoylesella nanceiensis. The essentials: as §3
The subject of assay [8] is Prevotella bivia. Kind of assay: Antimicrobial activity against slow growing colonies of Prevotella bivia LBN 336 deficient in nim gene assessed as inhibition of growth at 48 hrs by agar dilution method. The note with it: LBN 336, 48 h. Put shortly: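 Slowly growing colonies inside the Etest inhibition zone, seen after prolonged incubation (an additional 72 h after the 48 h reading), were subcultured without antibiotic. They were then retested for metronidazole MIC by agar dilution on supplemented brucella blood agar under anaerobic conditions.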

For assay [9], the system named is Prevotella nanceiensis. The assay can be described thus: Antimicrobial activity against slow growing colonies of Prevotella nanceiensis LBP 66 deficient in nim gene assessed as inhibition of growth at 48 hrs by agar dilution method. The note with it: Hoylesella nanceiensis, LBP 66, 48 h. Put shortly:
as §1

Assay [10] deals with Prevotella baroniae. Kind of assay: Antimicrobial activity against Prevotella baroniae DSM 16972T expressing nimI gene assessed as inhibition of growth after several passages on plates containing increasing concentrations of compound by agar dilution method. The note with it: Segatella baroniae. Put shortly:
as §2

The test system of assay [11] is Prevotella bivia. Kind of assay: Antimicrobial activity against Prevotella bivia LBN 374 deficient in nim gene assessed as inhibition of growth at 48 hrs by agar dilution method. The settings on record: LBN 374, 48 h. Put shortly:
as §3

Assay [12] concerns Bacteroides fragilis. Kind of assay: Antimicrobial activity against Bacteroides fragilis ATCC 25285T deficient in nimI gene assessed as inhibition of growth after several passages on plates containing increasing concentration of compound by agar dilution method. Put shortly:
as §2

For assay [13], the system named is Prevotella bivia. The assay can be described thus: Antimicrobial activity against slow growing colonies of Prevotella bivia LBP 69 deficient in nim gene assessed as inhibition of growth at 48 hrs by agar dilution method. The note with it: LBP 69, 48 h. Put shortly: as §1

≈ marks a conversion by molar mass, not a printed value.

In the case of `Cc1ncc([N+](=O)[O-])n1CCO` [METRONIDAZOLE], the MIC was found to be 64 µg/mL (≈ 374 µM) in [1]; 8 µg/mL (≈ 46.7 µM) in assay [2]; 256 µg/mL (≈ 1500 µM) in assay [3]; 2 µg/mL (≈ 11.7 µM) in assay [4]; 2 µg/mL (≈ 11.7 µM) in assay [5]; 0.5 µg/mL (≈ 2.92 µM) in [6]. Besides, the MIC in [7] turned out to be 2 µg/mL (≈ 11.7 µM); in [8], 32 µg/mL (≈ 187 µM); in assay [9], 8 µg/mL (≈ 46.7 µM); in [10], 16 µg/mL (≈ 93.5 µM); in assay [11], 2 µg/mL (≈ 11.7 µM); in assay [12] it was 256 µg/mL (≈ 1500 µM). Besides, the MIC in [13] is 8 µg/mL (≈ 46.7 µM).
